Laboratory results published in PubChem BioAssay AID743337 (The Scripps Research Institute Molecular Screening Center, 2014).
Activity calls are given as the source filed them.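 How the source made its calls: active means IC50 of 10 µM or lower; inactive means IC50 above 10 µM.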

target: Disintegrin and metalloproteinase domain-containing protein 17 (Homo sapiens) (UniProt P78536); test: concentration-dependent inhibition of human ADAM17 – biochemical, QFRET peptide cleavage, IC50, ADAM17 exosite inhibitor project, late-stage follow-up (AID 743337); conditions: recombinant ADAM17, QFRET peptide cleavage, fluorescence 3 h
Summary of the method: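 Detection: fluorescence gain from peptide cleavage, excitation 359 nm, emission 460 nm; test system: ADAM17 metalloprotease enzyme, cell-free biochemical assay; input: 2X ADAM17 solution, 20 nM; read-out: IC50 from four-parameter sigmoidal dose-response fit; timing: 30 min compound-enzyme preincubation, then 3 h substrate cleavage, 25 °C; benchmarks: 1 µM marimastat and DMSO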

Disintegrin and metalloproteinase domain-containing protein 17 (Homo sapiens), sequence (P78536 215-824 limits assumed): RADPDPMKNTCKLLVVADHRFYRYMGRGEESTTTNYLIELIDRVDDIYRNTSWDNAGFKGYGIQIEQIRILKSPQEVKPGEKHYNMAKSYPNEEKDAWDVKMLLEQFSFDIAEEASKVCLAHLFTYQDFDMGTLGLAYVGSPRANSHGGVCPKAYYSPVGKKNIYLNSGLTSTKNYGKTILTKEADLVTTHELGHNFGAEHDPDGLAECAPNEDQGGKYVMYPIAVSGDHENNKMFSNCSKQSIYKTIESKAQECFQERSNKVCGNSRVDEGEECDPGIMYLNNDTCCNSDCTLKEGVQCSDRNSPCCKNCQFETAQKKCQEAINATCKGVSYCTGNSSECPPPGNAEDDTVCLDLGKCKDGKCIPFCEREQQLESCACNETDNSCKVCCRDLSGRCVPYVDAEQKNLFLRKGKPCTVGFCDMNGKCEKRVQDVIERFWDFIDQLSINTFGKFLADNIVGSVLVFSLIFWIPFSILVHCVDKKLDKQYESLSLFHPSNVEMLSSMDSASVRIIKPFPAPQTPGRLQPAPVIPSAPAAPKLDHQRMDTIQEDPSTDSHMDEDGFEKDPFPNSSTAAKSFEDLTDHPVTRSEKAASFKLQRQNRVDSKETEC

| Compound | IC50 |
| --- | --- |
| C=C(C)COc1ccc(-c2n[nH]c(C)c2Oc2ccccc2OC)c(O)c1 | > 69.5 µM (inactive) |
| CS(=O)(=O)N(CC(=O)Nc1ccccc1Sc1ccccc1)c1cccc(Br)c1 | > 69.5 µM (inactive) |
| O=S(=O)(NCC(Nc1ccc(Cl)cc1)c1ccccc1)c1ccccc1 (centres undefined) | > 69.5 µM (inactive) |
| C=C(C)COc1ccc(-c2[nH]ncc2Oc2ccc(OC)cc2)c(O)c1 | > 69.5 µM (inactive) |
| Cc1ccc(CC2(c3ccccc3)NC(=O)NC2=O)cc1 (centres undefined) | inactive |
| CCCOC(=O)c1ccc(Oc2cn[nH]c2-c2ccc(OCC)cc2O)cc1 | > 69.5 µM (inactive) |
| O=C(Nc1ccc(OCC(F)(F)C(F)F)c(C(F)(F)F)c1)c1ccc(Cl)cc1 | > 69.5 µM (inactive) |
| COc1ccc2nc(SCC(=O)Nc3ccc(S(=O)(=O)N4CCCC4)cc3)c(C#N)cc2c1 | > 69.5 µM (inactive) |
| CCOc1ccc(NC(=O)CC2SC(=O)N(c3ccccc3)C2=O)cc1 (centres undefined) | 7.83 µM |
| O=S(=O)(NCC(Nc1ccc(Cl)cc1)c1ccccc1)c1ccc(Cl)cc1 (centres undefined) | > 69.5 µM (inactive) |
| O=C1NC(=O)C(Cc2ccc(Cl)cc2)(c2ccccc2)N1 (centres undefined) | 3.76 µM |
| Oc1cc2c(cc1C(c1ccc(Cl)c(Cl)c1)N1CCCC1)OCO2 (centres undefined) | inactive |
| O=C(O)CCC(=O)c1c[nH]c2ccccc12 | inactive |
| Cc1ccc(S(=O)(=O)Nc2ccc(Cl)cc2)cc1NC(=O)c1cc2c(s1)CCCC2 | > 69.5 µM (inactive) |
| O=C(Nc1ccc(OCC(F)(F)C(F)(F)F)c(C(F)(F)F)c1)c1ccc(Br)cc1 | > 69.5 µM (inactive) |
| C=C(C)COc1ccc(-c2[nH]ncc2Oc2cccc(OC)c2)c(O)c1 | > 69.5 µM (inactive) |
| COc1cccc(C(=O)NNC(=O)C(=O)Nc2ccc(C)c(Cl)c2)c1 | > 69.5 µM (inactive) |
| Cc1ccc(OCC(O)Cn2c3ccccc3c3ccccc32)cc1 (centres undefined) | > 69.5 µM (inactive) |
| CCCCN(Cc1ccccc1)S(=O)(=O)c1cc(Br)cc2c1N(C(C)=O)C(C)C2 (centres undefined) | > 69.5 µM (inactive) |
| Cc1csc(-c2cnn(-c3ccccc3)c2NC(=O)c2ccc(C(F)(F)F)cc2)n1 | > 69.5 µM (inactive) |
| O=C(Nc1ccc(OCC(F)(F)C(F)(F)F)c(C(F)(F)F)c1)c1ccc(F)cc1 | > 69.5 µM (inactive) |
| COc1ccccc1NS(=O)(=O)c1cccc(NC(=O)Nc2ccc(Cl)cc2)c1 | > 69.5 µM (inactive) |
| COc1ccc(-c2ccc(-c3noc(-c4cccc(OC)c4)n3)c(OC)n2)cc1 | > 69.5 µM (inactive) |
| O=C(CN(Cc1cccs1)S(=O)(=O)c1ccc(S(=O)(=O)NC2CCCCC2)cc1)Nc1ccccc1 | > 69.5 µM (inactive) |
